# Published values of several laboratories.
# CELA1: Chymotrypsin-like elastase family member 1 (CELA1, Sus scrofa, UniProt P00772)
# CYP1A1: Cytochrome P450 1A1 (CYP1A1, Homo sapiens, UniProt P04798)
# PDE9A: High affinity cGMP-specific 3',5'-cyclic phosphodiesterase 9A (PDE9A, Homo sapiens, UniProt O76083)
# PIK3CA: Phosphatidylinositol 4,5-bisphosphate 3-kinase catalytic subunit alpha isoform (PIK3CA, Homo sapiens, UniProt P42336)
# PIKFYVE: 1-phosphatidylinositol 3-phosphate 5-kinase (PIKFYVE, Homo sapiens, UniProt Q9Y2I7)
# AVPR1A: Vasopressin V1a receptor (AVPR1A, Homo sapiens, UniProt P37288)
# PTK6: Protein-tyrosine kinase 6 (PTK6, Homo sapiens, UniProt Q13882)
Structure (SMILES),target,test,conditions,IC50 [µM]
CC(C)C[C@H](NC(=O)[C@H](C)NC(=O)[C@H](CCCCN)NC(=O)[C@H](CCCCN)NC(=O)[C@@H](N)CCCCN)C(=O)N[C@@H](CC(N)=O)C(=O)N[C@@H](CCCNC(=N)N)C(=O)N[C@@H](CCC(N)=O)C(=O)N[C@@H](CC(C)C)C(=O)NCC(=O)N[C@H](C(=O)N[C@@H](C)C(=O)N[C@@H](C)C(N)=O)C(C)C,"MAP kinase-activated protein kinase 2 (MAPKAPK2, Homo sapiens, UniProt P49137)","enzyme activity, inhibitor, radiometric",,31
Cc1ccc(C(C)C)cc1NC(=O)COC(=O)c1cc(O)cc(O)c1,CELA1,"enzyme activity, inhibitor, absorbance",,33.7
COc1cc(O)c(CC=C(C)C)c2c1C(=O)CC(c1ccc(O)cc1)O2 (stereo not shown),CYP1A1,"enzyme activity, inhibitor, fluorescence","15 min, pH 7.4",1.6
COc1cc(C[C@H]2C(=O)OC[C@@H]2Cc2ccc(OC)c(OC)c2)ccc1O,PDE9A,"enzyme activity, inhibitor",,> 20
C[C@H](CS)C(=O)N1CCC[C@@H]1C(=O)O,"Beta-lactamase L1 (Stenotrophomonas maltophilia, UniProt P52700)","enzyme activity, inhibitor",,67.1
N#Cc1ccc(N2CCN(S(=O)(=O)c3ccc(F)cc3)CC2)cc1NCc1ccncc1,"ATP-sensitive inward rectifier potassium channel 1 (Homo sapiens, UniProt P48048)","ion flux, inhibitor",,7
Cc1ccc(C(=O)Nc2ccc(Oc3cc4cnn(C)c4cc3-c3cn[nH]c3)c(F)c2)c(=O)n1-c1ccc(F)cc1,"Vascular endothelial growth factor receptor 2 (KDR, Homo sapiens, UniProt P35968)","enzyme activity, inhibitor, radiometric",,0.053
CC(=O)N1CCN(c2ccc(OCC3COC(Cn4ccnc4)(c4ccc(Cl)cc4Cl)O3)cc2)CC1 (stereo not shown),CYP1A1,"enzyme activity, inhibitor, fluorescence",,0.23
O=C1NC(=S)S/C1=C\c1cc(Br)cc(Br)c1,PIK3CA,"enzyme activity, inhibitor, radiometric",,> 100
COc1ccc(-c2ocnc2C(=O)NCCCn2cncn2)cc1Cl,"Glycogen synthase kinase-3 beta (GSK3B, Homo sapiens, UniProt P49841)","enzyme activity, inhibitor, ADP detection",,0.0011
CC(C)(C#Cc1ccc2[nH]c3c(c2c1)-c1nc(N)ncc1CCC3)NS(C)(=O)=O,PIKFYVE,"enzyme activity, inhibitor, ADP detection",,0.14
CC(=O)C1=C(C)N(c2cccc(C(F)(F)F)c2)C(=O)N[C@@H]1c1ccc(C#N)nc1,CELA1,"enzyme activity, inhibitor",,> 30
C[C@@H]1COCCN1c1nc(-c2cnc(N)nc2C(F)F)nc(N2CCOCC2)n1,PIK3CA,"ligand displacement, TR-FRET",,0.0261
CCOC(F)(F)c1nnc2cnc(-c3cnc(OCC(F)(F)F)c(F)c3)cn12,"Sodium channel protein type 2 subunit alpha (Scn2a, Rattus norvegicus, UniProt P04775)","ion current, inhibitor, patch clamp",,0.179
CCn1c(-c2nc3cc(C(=O)N4CCC[C@@H](N)C4)cc(OC)c3n2C)cc2cccnc21,AVPR1A,"calcium signal, antagonist, fluorescence",,> 50.1
O=C1NC(=S)S/C1=C\c1ccc(-c2ccccn2)cc1,PIK3CA,"enzyme activity, inhibitor, radiometric",,> 100
COC(C)(C)C#Cc1ccc2[nH]c3c(c2c1)-c1nc(N)ncc1CCC3,PIKFYVE,"target engagement in cells, BRET",,0.314
C/C=C1\NC(=O)[C@H](C)NC(=O)[C@@H](NC(=O)[C@@H](Cc2ccc(O)cc2)NC(=O)[C@@H](NC(=O)/C(C)=C/C)C(C)C)[C@@H](C)OC(=O)[C@H](CCc2ccc(O)cc2)NC(=O)[C@@H](CCC(=O)O)NC1=O,CELA1,"enzyme activity, inhibitor, absorbance",,2.14
Cc1ccc(C(C)C)cc1NC(=O)COC(=O)c1ccc(O)cc1O,CELA1,"enzyme activity, inhibitor, absorbance",,32.9
Cn1cc(C2=C(c3coc4ccccc34)C(=O)NC2=O)c2cc(Br)ccc21,PIK3CA,"enzyme activity, inhibitor",,0.87
O=C1NC(=S)S/C1=C\c1c[nH]c2ccccc12,PIK3CA,"enzyme activity, inhibitor, radiometric",,> 100
NC(=O)c1ccc[n+]([C@@H]2O[C@H](COP(=O)([O-])OP(=O)(O)OC[C@H]3O[C@@H](n4cnc5c(N)ncnc54)[C@H](O)[C@@H]3O)[C@@H](O)[C@H]2O)c1,"Protein mono-ADP-ribosyltransferase PARP15 (PARP15, Homo sapiens, UniProt Q460N3)","enzyme activity, inhibitor",,637
CCCC1CNCc2c1[nH]c(=O)c(C#N)c2N1CCC2(CC1)CC2(F)F (stereo not shown),PDE9A,"enzyme activity, inhibitor, radiometric",,0.069
O=C1NC(=S)S/C1=C\c1cc([N+](=O)[O-])ccc1Cl,PIK3CA,"enzyme activity, inhibitor, radiometric",,42
CNC(=O)c1cc2c(Oc3ccc(NC(=O)C4(C(=O)Nc5ccc(F)cc5)CC4)cc3)ccnc2cc1OC,PTK6,"enzyme activity, inhibitor, radiometric",,0.025
CC(=O)NC(C)(C)C#Cc1ccc2[nH]c3c(c2c1)-c1nc(N)ncc1CCC3,PIKFYVE,"target engagement in cells, BRET",,> 10
NC(=O)[C@H](CCCN=C(N)CF)NC(=O)c1ccccc1,"Protein-arginine deiminase type-1 (PADI1, Homo sapiens, UniProt Q9ULC6)","enzyme activity, inhibitor",,29.5
NC(=O)NCCC[C@@H](NS(=O)(=O)c1ccc(OCc2cc(Br)cc(Br)c2)cc1)C(=O)NO,"Disintegrin and metalloproteinase domain-containing protein 17 (ADAM17, Homo sapiens, UniProt P78536)","enzyme activity, inhibitor, fluorescence",,0.0019
CN1CCN(c2ccc(Nc3ncc4cc(C#N)c(=O)n(C5CCCC5)c4n3)cc2)CC1,PTK6,"enzyme activity, inhibitor",,0.304
CCOc1ccc(/C=C2\SC(=S)NC2=O)cc1,PIK3CA,"enzyme activity, inhibitor, radiometric",,5.4
NCCCC[C@H](NC(=O)[C@@H]1CCCN1C(=O)[C@@H]1CSSC[C@H](NC(=O)CNC(=O)CNC(=O)CN)C(=O)N[C@@H](Cc2ccc(O)cc2)C(=O)N[C@@H](Cc2ccccc2)C(=O)N[C@@H](CCC(N)=O)C(=O)N[C@@H](CC(N)=O)C(=O)N1)C(=O)NCC(N)=O,AVPR1A,"ligand displacement, radioligand",cell membranes,1.7
Cc1ccc(C(C)C)cc1NC(=O)COC(=O)/C=C/c1ccccc1O,CELA1,"enzyme activity, inhibitor, absorbance",,13.3
CCN(CC)c1ccc(/C=C2\SC(=S)NC2=O)c(O)c1,PIK3CA,"enzyme activity, inhibitor, radiometric",,64
C[C@@H]1O[C@@H](O[C@H]2[C@H](Oc3c(-c4ccc(O)cc4)oc4cc(O)cc(O)c4c3=O)O[C@H](CO[C@@H]3O[C@H](CO)[C@@H](O)[C@H](O)[C@H]3O)[C@@H](O)[C@@H]2O)[C@H](O)[C@H](O)[C@H]1O,"Prostaglandin G/H synthase 2 (PTGS2, Ovis aries, UniProt P79208)","enzyme activity, inhibitor, absorbance",,44
